In ChEMBL document CHEMBL1124429, “Heterocyclic analogues of benzamide antiarrhythmic agents” (J Med Chem, 1989):
Where “and” joins values, the source holds several entries; their conditions need not be identical. Identical values can stand only once.

Experiments:
[1] = organism: Canis familiaris; test: Percent change from control in the rate of rise of phase 0 of the action potential at 10 uM concentration on Canine Purkinje fibers.; value ranges from -21- -37; format: organism-based, Canis lupus familiaris, Purkinje fiber; settings: dog, in vitro
[2] = Maximum Percent change from control in the rate of rise of phase 0 of the action potential at 100 Purkinje fibers.; format: tissue-based, Purkinje fiber
Procedure, shortened: (§1)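 Isolated canine Purkinje fibers were superfused with physiological saline gassed with 95% O2/5% CO2 (pH 7.35–7.40) at 36 ± 0.5 °C. Paced at 1.0 Hz with 2-ms pulses at twice diastolic threshold. After up to 1 h stabilization, compounds were tested over 10^-8 to 10^-3 M, 30 min per concentration, one compound per fiber, with vehicle controls. Intracellular microelectrodes (3 M KCl) recorded Vmax and APD95; maximum percent change from control is reported with its concentration.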

[3] = organism: Canis familiaris; test: Maximum Percent change from control in the rate of rise of phase 0 of the action potential at 10 uM concentration on Canine Purkinje fibers.; format: functional, Canis lupus familiaris, Purkinje fiber; settings: dog, in vitro; procedure, shortened: as §1
[4] = organism: Canis familiaris; test: Maximum Percent change from control in the rate of rise of phase 0 of the action potential at 30 uM concentration on Canine Purkinje fibers.; design: species or system Canis lupus familiaris, Purkinje fiber; settings: dog, in vitro; procedure, shortened: as §1
[5] = organism: Canis familiaris; test: Maximum percent change in conduction time (CT) at 10 uM concentration tested on Canine ventricular muscle fibre; value ranges from -12 - -5; format: functional, Canis lupus familiaris, Muscle tissue
Procedure, shortened: (§2)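 Canine right ventricular papillary muscle strips were superfused at 36 ± 0.5 °C with saline gassed with 95% O2/5% CO2. Diastolic threshold was found with 2-ms stimuli at 4000 ms cycle length, then pacing at 4× threshold for 60 min equilibration. FRP was measured at 1000 ms cycle length by S1-S2 premature stimulus after every tenth S1. Conduction time came from a bipolar electrogram. Various compound concentrations were tested, one compound per strip, with vehicle controls. Percent change from control was taken at 10 µM, or the maximum change with its concentration; for N ≥ 3, mean with range.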

[6] = organism: Canis familiaris; test: Percent change from control in conduction time (CT) at 10 uM concentration tested on Canine ventricular muscle fibre.; value ranges from -12 - -5; format: functional, Canis lupus familiaris, Muscle tissue; procedure, shortened: as §2
[7] = organism: Canis familiaris; test: Maximum percent change in repolarization at 100 uM concentration on Canine Purkinje fibers.; format: functional, Canis lupus familiaris, Purkinje fiber; procedure, shortened: as §1
[8] = organism: Canis familiaris; test: Maximum percent change in repolarization at 10 uM concentration on Canine Purkinje fibers.; format: functional, Canis lupus familiaris, Purkinje fiber; procedure, shortened: as §1
[9] = organism: Canis familiaris; test: Maximum percent change in repolarization at 30 uM concentration on Canine Purkinje fibers.; format: functional, Canis lupus familiaris, Purkinje fiber; procedure, shortened: as §1
[10] = organism: Canis familiaris; test: Percent change in repolarization at 10 Purkinje fibers; value ranges from -11- -25.; format: functional, Canis lupus familiaris, Purkinje fiber
Procedure, shortened: (§3)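 Canine Purkinje fibers were held in oxygenated (95% O2–5% CO2) physiological saline, pH 7.35–7.40, at 36 ± 0.5 °C and paced at 1.0 Hz with 2-ms pulses at twice diastolic threshold. Intracellular microelectrodes (3 M KCl) recorded Vmax and APD95 simultaneously. After up to 1 h of stabilization, compounds were tested from 10^-8 to 10^-3 M with 30 min per concentration. One compound per fiber, with vehicle controls. For N ≥ 3, values are the mean with the range.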

[11] = organism: Canis familiaris; test: Maximum percent change in functional refractory period(FRP) of compound (10 uM) was tested from individual experiment on Canine ventricular muscle fibre.; design: species or system Canis lupus familiaris, Muscle tissue; procedure, shortened: as §2
[12] = organism: Canis familiaris; test: Percent change from control in the functional refractory period (FRP) at 10 uM conc. on Canine ventricular muscle fibre.; value ranges from -1-20; design: species or system Canis lupus familiaris, Muscle tissue; procedure, shortened: as §2
[13] = organism: Canis familiaris; test: Maximum percent change in functional refractory period (FRP) at 100 uM on Canine ventricular muscle fibre.; design: species or system Canis lupus familiaris, Muscle tissue; procedure, shortened: as §2
[14] = organism: Cavia porcellus; test: Concentration of compound which gives a 20% decrease in contractile force was tested on papillary muscle of guinea pig, activity was expressed as EC-20.; format: functional; settings: Muscle tissue
Procedure, shortened: (§4)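 Contractile force measured in an isolated cardiac muscle preparation. Value is the concentration giving a 20% decrease in force of contraction. NR marks that this decrease was not reached. Values come from individual experiments; for N ≥ 3, the mean is given with the range.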

[15] = organism: Canis familiaris; test: Percent change from control in the rate of rise of phase 0 of the action potential at 10 uM concentration on Canine Purkinje fibers.; design: species or system Canis lupus familiaris, Purkinje fiber; settings: dog, in vitro
[16] = organism: Canis familiaris; test: Maximum Percent change from control in the rate of rise of phase 0 of the action potential at 100 uM concentration on Canine Purkinje fibers.; format: Canis lupus familiaris, Purkinje fiber; settings: dog, in vitro; procedure, shortened: as §1
[17] = organism: Canis familiaris; test: Maximum percent change in conduction time (CT) at 100 uM concentration tested on Canine ventricular muscle fibre; format: functional, Canis lupus familiaris, Muscle tissue; procedure, shortened: as §2
[18] = organism: Canis familiaris; test: Maximum percent change in conduction time (CT) at 1 uM concentration tested on Canine ventricular muscle fibre; format: functional, Canis lupus familiaris, Muscle tissue; procedure, shortened: as §2
[19] = organism: Canis familiaris; test: Percent change from control in conduction time (CT) at 10 uM concentration tested on Canine ventricular muscle fibre.; format: functional, Canis lupus familiaris, Muscle tissue; procedure, shortened: as §2
[20] = organism: Canis familiaris; test: Maximum percent change in repolarization at 0.1 uM concentration on Canine Purkinje fibers.; format: functional, Canis lupus familiaris, Purkinje fiber; procedure, shortened: as §1
[21] = organism: Canis familiaris; test: Percent change in repolarization at 10 Purkinje fibers.; value ranges from 1-4; format: functional, Canis lupus familiaris, Purkinje fiber; procedure, shortened: as §3
[22] = organism: Canis familiaris; test: Percent change from control in the functional refractory period (FRP) at 10 uM conc. on Canine ventricular muscle fibre.; design: species or system Canis lupus familiaris, Muscle tissue; procedure, shortened: as §2
[23] = organism: Cavia porcellus; test: Concentration of compound which gives a 20% decrease in contractile force was tested on papillary muscle of guinea pig, activity was expressed as EC-20; N.R. is not reached.; format: functional; settings: Muscle tissue; procedure, shortened: as §4
[24] = organism: Canis familiaris; test: Maximum Percent change from control in the rate of rise of phase 0 of the action potential at 1 uM concentration on Canine Purkinje fibers.; design: species or system Canis lupus familiaris, Purkinje fiber; procedure, shortened: as §1
[25] = organism: Canis familiaris; test: Percent change from control in the rate of rise of phase 0 of the action potential at 10 uM concentration on Canine Purkinje fibers.; value ranges from -17 - -7; format: organism-based, Canis lupus familiaris, Purkinje fiber; settings: dog, in vitro
[26] = organism: Canis familiaris; test: Maximum percent change in conduction time (CT) at 0.1 uM concentration tested on Canine ventricular muscle fibre; format: functional, Canis lupus familiaris, Muscle tissue; procedure, shortened: as §2
[27] = organism: Canis familiaris; test: Maximum percent change in conduction time (CT) at 10 uM concentration tested on Canine ventricular muscle fibre; format: functional, Canis lupus familiaris, Muscle tissue; procedure, shortened: as §2
[28] = organism: Canis familiaris; test: Percent change in repolarization at 10 Purkinje fibers.; value ranges from -19 - 1; format: functional, Canis lupus familiaris, Purkinje fiber; procedure, shortened: as §3
[29] = organism: Canis familiaris; test: Maximum percent change in functional refractory period (FRP) at 1 uM on Canine ventricular muscle fibre.; design: species or system Canis lupus familiaris, Muscle tissue; procedure, shortened: as §2
[30] = organism: Canis familiaris; test: Percent change from control in the rate of rise of phase 0 of the action potential at 10 uM concentration on Canine Purkinje fibers.; value ranges from -17.0-2.0; design: species or system Canis lupus familiaris, Purkinje fiber; settings: dog, in vitro
[31] = organism: Canis familiaris; test: Maximum Percent change from control in the rate of rise of phase 0 of the action potential at 0.1 uM concentration on Canine Purkinje fibers.; design: species or system Canis lupus familiaris, Purkinje fiber; procedure, shortened: as §1
[32] = organism: Canis familiaris; test: Percent change from control in conduction time (CT) at 10 uM concentration tested on Canine ventricular muscle fibre.; M is minimal(<10% change in CT); format: functional; settings: Canis lupus familiaris, Muscle tissue; procedure, shortened: as §2
[33] = organism: Canis familiaris; test: Percent change in repolarization at 10 Purkinje fibers.; value ranges from -1-49; format: functional, Canis lupus familiaris, Purkinje fiber; procedure, shortened: as §3
[34] = organism: Canis familiaris; test: Maximum percent change in functional refractory period (FRP) at 10 uM on Canine ventricular muscle fibre.; design: species or system Canis lupus familiaris, Muscle tissue; procedure, shortened: as §2
[35] = organism: Canis familiaris; test: Percent change from control in the functional refractory period (FRP) at 10 uM concentration on Canine ventricular muscle fibre.; design: species or system Canis lupus familiaris, Muscle tissue; procedure, shortened: as §2
[36] = organism: Cavia porcellus; test: Concentration of compound ( ) which gives a 20% decrease in contractile force was tested on papillary muscle of guinea pig, activity was expressed as EC-20.; NR is not reached.; format: functional; settings: Muscle tissue; procedure, shortened: as §4

Compound | Vmax [3] [%] | Vmax [4] | APD95 [7] [%] | APD95 [8] [%] | APD95 [9] [%] | FRP [13] [%] | EC20 [14] [µM] | Vmax [16] [%] | CT [18] [%] | CT [19] [%] | FRP [22] [%] | CT [26] [%] | also measured
CCN(CC)CCCNC(=O)c1cc2cccc(OCc3ccccc3)c2[nH]1 | -33 | -56% | 18 | -11 | -38 | 7 | 8 |  |  |  |  |  | Vmax [1]: -30.3%; Vmax [2]: -79%; CT [5]: -4%; CT [6]: -4%; APD95 [10]: -16.3%; FRP [11]: 20%; FRP [12]: 8%
CCN(CC)CCNC(=O)c1c(O)cc(C)nc1C |  | -12% | 4 | 4 |  | 26 |  | -7 | -5 | -5 | 21 |  | Vmax [15]: 0.3%; CT [17]: -16%; APD95 [20]: 5%; APD95 [21]: 3%; EC20 [23]: Not reached; Vmax [24]: -5%
CCN(CC)CCCNC(=O)c1cc2cccc(O)c2[nH]1 |  | -20% and -26% | -53 |  | -14 | 19 | 36 | -45 |  | -3 | 9 | -8 | Vmax [25]: -11%; CT [27]: -23%; APD95 [28]: -10%; FRP [29]: 8%
CCN(CC)CCNC(=O)c1[nH]c(C)c(C)c1C | -17 |  | -9 |  | 12 |  |  | -42 | -5 |  |  | 7 | Vmax [30]: -6.3%; Vmax [31]: -3%; CT [32]: Minimal; APD95 [33]: 19.7%; FRP [34]: 24%; FRP [35]: 24%; EC20 [36]: Not reached
